Screening results: PubChem, several laboratories
In the library only some 1.9% were active in any assay of this set; here they are far more common.
Dynein transport: blocks dynein driven cargo transport along microtubules. z-score, hits read low. 220,000 compounds, 0.47% hits. 3617.4 mouse cells, GR-EGFP nuclear translocation imaging; test concentration mostly 20 µM; stimulated with dexamethasone, 1 µM; stronger effect = lower value. AID 1381;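 active = plate z-score of nuclear minus cytoplasmic receptor signal below a set negative limit, without overly bright fluorescence or cell loss, cut at about -3.5 in these data, passing the limit was not always enough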;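 also: z-score of nuclear minus cytoplasmic ring GR-EGFP intensity difference per well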
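Buffer or medium: Induction medium lacking tetracycline, stripped serum | Also added: Dexamethasone agonist, 1.0 µM final, for 30 min | Timing: 48 h induction, 1 h compound, 30 min dex at 37 °C | Detection: Formaldehyde fixation, Hoechst nuclear stain, 10x automated fluorescence imaging | Measure: Nuclear versus cytoplasmic GR-EGFP signal, averaged per well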
RAM inhibit: blocks the yeast RAM network; S. cerevisiae dse1pr::URA3 reporter, 5-FOA growth OD615, 2 d; analog-sensitive cbk1-as2 kinase mutant strain; inhibition, % at 50 µM; 190,000 compounds, 1.8% hits; AID 868;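 active = inhibition above a set limit, 3 SD over mean compound inhibition, cut at about 8.4% in these data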;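 also: 0% = DMSO-only wells with no growth and 100% = 10 µM 1-NA-PP1 full growth; inhibition rescues growth on 5-FOA so higher OD means more RAM inhibition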
pCIP destab: lowers stability of the mouse p/CIP coactivator protein | F442A p/CIP-EGFP cells, EGFP fluorescence, 16 h | decrease of EGFP signal, % at 10 µM | 290,000 compounds, 0.01% hits | AID 1984;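 active = EGFP signal decrease of at least 30% at 10 µM or well 3 SD below plate mean, unless failing retest; inactive = the rest, including hits failing retest or dose response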
NCF1 inh: inhibitors of human p47phox binding | 220,000 compounds, 0.53% hits | inhibition, % at 24.7 µM | p47phox/p22phox peptide binding, fluorescence polarization, 2 h | AID 1274;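 active = inhibition above about 30%, limit read from the data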;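 also: 0% = p47phox with labelled peptide and 100% = labelled peptide alone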
Target sequence (P14598 whole entry, looked up): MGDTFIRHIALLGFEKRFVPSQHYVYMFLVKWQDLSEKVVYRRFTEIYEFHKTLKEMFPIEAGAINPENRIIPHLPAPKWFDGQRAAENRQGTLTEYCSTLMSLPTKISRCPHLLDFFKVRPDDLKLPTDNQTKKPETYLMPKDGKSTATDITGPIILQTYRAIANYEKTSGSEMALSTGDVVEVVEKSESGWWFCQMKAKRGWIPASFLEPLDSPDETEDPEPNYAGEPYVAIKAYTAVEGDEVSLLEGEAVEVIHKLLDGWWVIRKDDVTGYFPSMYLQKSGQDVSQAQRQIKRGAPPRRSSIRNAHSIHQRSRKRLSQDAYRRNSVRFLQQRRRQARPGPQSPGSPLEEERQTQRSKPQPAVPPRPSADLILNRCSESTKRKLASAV
RAM efflux-def: RAM network inhibitors in efflux-deficient yeast | shares compounds with RAM inhibit | S. cerevisiae efflux-deficient reporter strain, 5-FOA growth OD615, 2 days | max inhibition, % | 1,200 tested, under 10 active | AID 1305; call rule not given here;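 also: plate controls were vehicle for no effect and reference inhibitor for full effect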
Numbers without * were called inactive; nt = no result given.

SMILES	Dynein transport	RAM inhibit	pCIP destab	NCF1 inh	RAM efflux-def
CCC(C)NCCCCOc1ccc(Cl)cc1C (stereo not drawn)	-0.37	-1	5	-3	nt
CCOc1cc(CNC2CCCC2)ccc1OCc1ccccc1Cl	-0.077	-1	-2	-9	nt
CCOC(=O)/C(=N/Nc1ccc(C)cc1)S(=O)(=O)c1ccc(Cl)cc1	0.61	12*	-6	0	1
Cc1ccc2occ(/C=N/NC(=O)c3ccccc3O)c(=O)c2c1	nt	nt	-7	nt	nt
N#Cc1nc(COc2ccccc2)oc1N1CCN(Cc2ccccc2)CC1	0.36	1	-6	-42	nt
C=CCn1c(SCc2cc(=O)n3ccsc3n2)nc2ccccc2c1=O	0.89	14*	1	-1	9
CC(C)(C)C(=O)Nc1sc2c(c1C#N)CCN(Cc1ccccc1)C2	nt	nt	-36	nt	nt
CCCCCCn1c(=O)c(C(=O)N/N=C/c2cccc(F)c2)c(O)c2ccccc21	-0.76	16*	15	-6	5
OCC[C@@H]1C[C@H](O)[C@@H](O)[C@]2(Cc3ccccc3CO2)O1	nt	nt	4	nt	nt
COc1cc(C=C(c2nc3ccccc3s2)c2nc3ccccc3s2)cc(OC)c1O	-0.66	4	-8	-55	nt
CCCCn1c(N)c(N(CCC(C)C)C(=O)CN2C(=O)C3CCCCC3C2=O)c(=O)[nH]c1=O (stereo not drawn)	nt	nt	-30	nt	nt
COc1ccc(CCNC(=O)/C(C#N)=C/c2cccc(OCc3ccccc3)c2)cc1OC	0.33	14*	-5	-22	2
O=c1c2ccccc2nc2c3ccccc3c(NCCN3CCOCC3)nn12	0.37	5	0	-13	nt
O=C(c1ccc(Cl)cc1[N+](=O)[O-])N(Cc1ccccc1)Cc1ccccc1	0.13	13*	2	-3	3
C=C(C)COc1ccc(-c2[nH]ncc2Oc2ccccc2OCC)c(O)c1	-0.49	16*	-12	1	2
CCc1ccc(CNC(=O)C2CCCN(c3nn4c(=O)cc(C)nc4s3)C2)cc1 (stereo not drawn)	nt	nt	-6	nt	nt
CCN(CC)S(=O)(=O)c1cccc(C(=O)N/N=C/c2ccccn2)c1	0.29	1	-1	-13	nt
O=C(CSc1ccc(Cl)cc1Cl)N1CCC(c2nc3ccccc3s2)CC1	0.43	13*	-4	-3	2
COc1ccc(C2N=C(c3ccccc3)NO2)cc1OC (stereo not drawn)	nt	nt	-10	nt	nt
COc1ccc(CN2C(=O)c3cccc4cccc2c34)cc1F	nt	nt	-7	nt	nt
CC(C)CN1CCC(CNC(=O)CCc2nnc(Cc3c[nH]c4ccccc34)o2)CC1	-0.65	-1	-10	-4	nt
COc1ccc(CN(CCC(c2ccccc2)c2ccco2)C(=O)c2ccco2)cc1 (stereo not drawn)	-1.1	13*	-14	-57	4
CCOC(=O)c1cnc(-c2ccccc2)nc1Oc1ccc(Cl)cc1	2.4	14*	-20	3	1
CCN(Cc1ccccc1)S(=O)(=O)c1ccc(S(=O)(=O)N(Cc2cccc(OC)c2)CC2CCCO2)cc1 (stereo not drawn)	0.32	16*	8	-4	6
O=C(NCc1cccnc1)Nc1ccc(Cl)cc1	nt	nt	5	nt	nt
SMILES	Dynein transport	RAM inhibit	pCIP destab	NCF1 inh	RAM efflux-def
CCOC(=O)c1cnc(SC)nc1Nc1cccc(F)c1	1.2	16*	2	-6	2
CCN(CC)S(=O)(=O)c1cc(NS(=O)(=O)c2c(Cl)cccc2Cl)ccc1C	3	14*	0	-71	2
N#Cc1c(N)n(CCOC(=O)c2cccc([N+](=O)[O-])c2)c2nc3ccccc3nc12	0.37	12*	2	-17	6
C=CCNS(=O)(=O)c1cc(S(=O)(=O)NCC=C)c(OC)cc1OC	-0.099	2	-5	-2	nt
CCCCn1c(=O)c(CCC(=O)OC(C)C(=O)Nc2cccc(Cl)c2Cl)nc2ccccc21 (stereo not drawn)	0.62	16*	-13	-29	1
NC1=NC2CS(=O)(=O)CC2S1 (stereo not drawn)	-0.97	0	-12	2	nt
Cc1ccc(S(=O)(=O)c2nc(Nc3ccccc3)sc2Cl)cc1	0.37	13*	-14	-18	2
Nc1ccc2nc(SCc3ccc([N+](=O)[O-])cc3)sc2c1	-0.24	3	-1	-6	nt
CCn1c(=O)c(C(=O)NCCc2ccccc2)c(O)c2ccccc21	0.9	12*	3	-2	4
O=C(OCC#CCSc1nnc(-c2cccc3ccccc23)o1)c1ccco1	0.032	17*	-9	8	2
CSc1ccc(/C=C/C(=O)c2ccc(NC(=O)Cc3ccccc3)cc2)cc1	-0.69	14*	-2	-25	6
O=C(CCCSc1nc2ccccc2[nH]1)Nc1nnc(-c2ccccc2)o1	-0.22	14*	-15	-7	2
Cc1ccc(S(=O)(=O)c2c(CO)c(-c3ccccc3)nn2C)cc1	-1.3	14*	-6	4	4
CCOC(=O)COc1cc(OCC(=O)OCC)c2c3c(c(=O)oc2c1)CCCC3	nt	nt	2	nt	nt
C=CCNC(=O)c1ccc2c(c1)nnn2C	-0.89	14*	19	1	2
CCc1sc(C(=O)Nc2cc(Cl)ccc2N2CCCCC2)cc1C	-0.48	14*	4	-11	4
O=C(Nc1ccc2c(c1)OCO2)c1ccc(COc2ccc3c(c2)CCC3)o1	-1.6	11*	-9	-16	3
CCCCC1(Cc2cccc([N+](=O)[O-])c2)C(=O)N(c2ccccc2)N(c2ccccc2)C1=O	-1.2	13*	-8	-9	5
Cc1cc(C)cc(NS(=O)(=O)c2cccs2)c1	nt	nt	15	nt	nt
Cc1ccc(S(=O)(=O)N2CCC(=O)N(C(COCc3cccc(C(F)(F)F)c3)C(C)C)CC2)cc1 (stereo not drawn)	0.41	13*	-6	4	2
CCN(C(=O)C1CCCN1S(=O)(=O)c1ccc2c(c1)n(C)c(=O)c(=O)n2C)c1ccccc1 (stereo not drawn)	nt	nt	1	nt	nt
COc1ccc(C(=O)O)cc1S(=O)(=O)Nc1ccccc1-c1ccccc1	nt	nt	-18	nt	nt
CC(C)[C@H](NC(=O)[C@@H]1Cc2c([nH]c3ccccc23)C2c3ccccc3C(=O)N21)C(=O)N1CCC[C@@H]1C(=O)O (stereo partly drawn)	nt	nt	1	nt	nt
Cc1c(NC(=S)NC(=O)Cc2ccccc2)cccc1C(=O)O	-0.73	22*	2	-10	1
Cc1ccc(N2C(=O)C(F)(F)C2c2ccccc2)cc1 (stereo not drawn)	0.67	3	-11	-7	nt
